In ChEMBL document CHEMBL4689842, “EUbOPEN Chemogenomics Library wave 1” (2021):

Experiments:
[1] = system: U2OS; experiment: Incucyte cell viability with U2OS; assay type: toxicity, cell-based; settings: human, 10 µM, compound concentration 10 uM; further: filed as whole numbers so only -1 and 0 and 1 occur
[2] = system: U2OS; experiment: Multiplex assay against U2OS; assay type: toxicity, cell-based; settings: human
Summary of the method: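 Four dyes were applied at seeding to live cells: Hoechst33342, BioTracker Green Microtubule Cytoskeleton Dye, MitoTracker Red and Annexin V Alexa Fluor 680. Imaging after compound addition used a CQ1 microscope at 37°C and 5% CO2. CellPathfinder machine-learning gating then sorted cells into Hoechst high-intensity objects or normal cells, normal cells into healthy, pyknosed or fragmented nuclei, and pyknosed cells into mitotic or apoptotic, with tubulin, mitochondrial-mass and membrane-permeability phenotypes given as per cents of healthy-nucleus cells.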

[3] = 12 h, 1 µM, compound concentration 1 uM, replicate 1
[4] = 12 h, 1 µM, compound concentration 1 uM, replicate 2
[5] = 12 h, 10 µM, compound concentration 10 uM, replicate 1
[6] = 12 h, 10 µM, compound concentration 10 uM, replicate 2
[7] = 24 h, 1 µM, compound concentration 1 uM, replicate 1
[8] = 24 h, 1 µM, compound concentration 1 uM, replicate 2
[9] = 24 h, 10 µM, compound concentration 10 uM, replicate 1
[10] = 24 h, 10 µM, compound concentration 10 uM, replicate 2

CNC(=O)c1cc(Oc2ccc(NC(=O)Nc3cc(C(C)(C)C)nn3-c3ccc4ncccc4c3)c(F)c2)ccn1 [REBASTINIB]
Growth Rate ([1]; 0 h, replicate number 1, timepoint 0 hours): 1 | Growth Rate ([1]; 6 h, replicate number 1, timepoint 6 hours): 0 | Growth Rate ([1]; 6 h, replicate number 2, timepoint 6 hours): 1 | Growth Rate ([1]; 12 h, replicate number 1, timepoint 12 hours): 0 | Growth Rate ([1]; 18 h, replicate number 1, timepoint 18 hours): 0 | Growth Rate ([1]; 24 h, replicate number 1, timepoint 24 hours): 0 | Population Apoptotic (%) [2, 3]: 46% | Population Fragmented Nuclei (%) [2, 3]: 3% | Population Healthy Nuclei (%) [2, 3]: 88% | Population Hoechst High Intensity Objects (%) [2, 3]: 3% | Population Membrane Permeable-Phenotype (%) [2, 3]: 16% | Population Mitochondria Different-Phenotype (%) [2, 3]: 15% | Population Mitotic Cells (%) [2, 3]: 53% | Population Normal (%) [2, 3]: 96% | Population Pyknosed Nuclei (%) [2, 3]: 7% | Population Tubulin-Different-Phenotype (%) [2, 3]: 13% | Total Cell Count [2, 3]: 164 | Population Apoptotic (%) [2, 4]: 0% | Population Fragmented Nuclei (%) [2, 4]: 10% | Population Healthy Nuclei (%) [2, 4]: 87% | Population Hoechst High Intensity Objects (%) [2, 4]: 7% | Population Membrane Permeable-Phenotype (%) [2, 4]: 17% | Population Mitochondria Different-Phenotype (%) [2, 4]: 31% | Population Mitotic Cells (%) [2, 4]: 100% | Population Normal (%) [2, 4]: 92% | Population Pyknosed Nuclei (%) [2, 4]: 1% | Population Tubulin-Different-Phenotype (%) [2, 4]: 35% | Total Cell Count [2, 4]: 113 | Population Apoptotic (%) [2, 5]: 50% | Population Fragmented Nuclei (%) [2, 5]: 16% | Population Healthy Nuclei (%) [2, 5]: 63% | Population Hoechst High Intensity Objects (%) [2, 5]: 6% | Population Membrane Permeable-Phenotype (%) [2, 5]: 30% | Population Mitochondria Different-Phenotype (%) [2, 5]: 54% | Population Mitotic Cells (%) [2, 5]: 50% | Population Normal (%) [2, 5]: 93% | Population Pyknosed Nuclei (%) [2, 5]: 20% | Population Tubulin-Different-Phenotype (%) [2, 5]: 96% | Total Cell Count [2, 5]: 196 | Population Apoptotic (%) [2, 6]: 46% | Population Fragmented Nuclei (%) [2, 6]: 8% | Population Healthy Nuclei (%) [2, 6]: 72% | Population Hoechst High Intensity Objects (%) [2, 6]: 11% | Population Membrane Permeable-Phenotype (%) [2, 6]: 18% | Population Mitochondria Different-Phenotype (%) [2, 6]: 52% | Population Mitotic Cells (%) [2, 6]: 53% | Population Normal (%) [2, 6]: 88% | Population Pyknosed Nuclei (%) [2, 6]: 18% | Population Tubulin-Different-Phenotype (%) [2, 6]: 98% | Total Cell Count [2, 6]: 111 | Population Apoptotic (%) [2, 7]: 25% | Population Fragmented Nuclei (%) [2, 7]: 6% | Population Healthy Nuclei (%) [2, 7]: 84% | Population Hoechst High Intensity Objects (%) [2, 7]: 2% | Population Membrane Permeable-Phenotype (%) [2, 7]: 12% | Population Mitochondria Different-Phenotype (%) [2, 7]: 28% | Population Mitotic Cells (%) [2, 7]: 75% | Population Normal (%) [2, 7]: 97% | Population Pyknosed Nuclei (%) [2, 7]: 9% | Population Tubulin-Different-Phenotype (%) [2, 7]: 13% | Total Cell Count [2, 7]: 218 | Population Apoptotic (%) [2, 8]: 44% | Population Fragmented Nuclei (%) [2, 8]: 13% | Population Healthy Nuclei (%) [2, 8]: 79% | Population Hoechst High Intensity Objects (%) [2, 8]: 13% | Population Membrane Permeable-Phenotype (%) [2, 8]: 14% | Population Mitochondria Different-Phenotype (%) [2, 8]: 26% | Population Mitotic Cells (%) [2, 8]: 55% | Population Normal (%) [2, 8]: 86% | Population Pyknosed Nuclei (%) [2, 8]: 7% | Population Tubulin-Different-Phenotype (%) [2, 8]: 35% | Total Cell Count [2, 8]: 126 | Population Apoptotic (%) [2, 9]: 75% | Population Fragmented Nuclei (%) [2, 9]: 17% | Population Healthy Nuclei (%) [2, 9]: 50% | Population Hoechst High Intensity Objects (%) [2, 9]: 18% | Population Membrane Permeable-Phenotype (%) [2, 9]: 33% | Population Mitochondria Different-Phenotype (%) [2, 9]: 91% | Population Mitotic Cells (%) [2, 9]: 24% | Population Normal (%) [2, 9]: 81% | Population Pyknosed Nuclei (%) [2, 9]: 31% | Population Tubulin-Different-Phenotype (%) [2, 9]: 94% | Total Cell Count [2, 9]: 227 | Population Apoptotic (%) [2, 10]: 64% | Population Fragmented Nuclei (%) [2, 10]: 15% | Population Healthy Nuclei (%) [2, 10]: 59% | Population Hoechst High Intensity Objects (%) [2, 10]: 17% | Population Membrane Permeable-Phenotype (%) [2, 10]: 30% | Population Mitochondria Different-Phenotype (%) [2, 10]: 87% | Population Mitotic Cells (%) [2, 10]: 35% | Population Normal (%) [2, 10]: 82% | Population Pyknosed Nuclei (%) [2, 10]: 25% | Population Tubulin-Different-Phenotype (%) [2, 10]: 97% | Total Cell Count [2, 10]: 141
